Screening results (PubChem BioAssay)
The list is not random: actives were taken first. Their share in the collection is about 1.8%.
CHRM4 antagonist = antagonists of human muscarinic M4 receptor (CHRM4); inhibition, % at 3 µM; 0.73% of 360,000 active; P08173; AID 624125; CHO-hM4 cells, ACh EC80, Fluo-8 calcium fluorescence;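 active = inhibition above its plate's cutoff, the mean inhibition of sample wells plus 3 SD, cut at about 27% in these data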;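 also: 0% = acetylcholine EC80 with DMSO and 100% = DMSO without agonist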
Target sequence (P08173 whole entry, looked up): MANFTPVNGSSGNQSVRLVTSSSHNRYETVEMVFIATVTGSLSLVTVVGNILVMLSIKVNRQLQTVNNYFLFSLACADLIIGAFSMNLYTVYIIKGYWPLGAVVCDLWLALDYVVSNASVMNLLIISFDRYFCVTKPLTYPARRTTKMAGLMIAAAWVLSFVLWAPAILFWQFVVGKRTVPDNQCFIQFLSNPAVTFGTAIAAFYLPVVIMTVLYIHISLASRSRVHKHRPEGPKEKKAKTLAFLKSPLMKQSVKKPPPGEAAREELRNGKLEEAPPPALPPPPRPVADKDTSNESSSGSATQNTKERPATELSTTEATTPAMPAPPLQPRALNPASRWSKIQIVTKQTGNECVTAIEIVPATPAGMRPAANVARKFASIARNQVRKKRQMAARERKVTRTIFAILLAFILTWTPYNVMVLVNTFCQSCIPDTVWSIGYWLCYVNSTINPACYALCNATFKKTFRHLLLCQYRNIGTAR
M5 ag = agonists of human muscarinic M5 receptor (CHRM5); P08912; CHO-K1 hM5 cells, Fluo-8 calcium fluorescence; 0% DMSO wells, 100% maximal acetylcholine response; activation, % at 3 µM; 0.19% of 360,000 active;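 active = activation above the run's mean over test compounds plus 3 SD, cut at about 23% in these data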;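 also: signal is peak over basal fluorescence ratio across the kinetic read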
CHRM5 PAM = potentiates acetylcholine response at human M5 receptor | activation, % at 3 µM | 0.3% of 360,000 active | CHO-K1 hM5, Fluo-8 calcium, ACh EC20 PAM; 0% = ACh EC20, 100% = ACh EC100 | AID 624038;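 active = activation above the run cutoff, the mean activation of all test compounds plus 3 SD, cut at about 18% in these data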
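System: CHO-K1 cell line with stable human muscarinic M5 receptor expression | Also added: EC20 acetylcholine as agonist stimulus | Compound: One concentration, 3 µM final (nominal) | Timing: Fluo-8 loading 80 min at 37 °C plus 30 min room temperature | Measured by: Fluo-8 calcium dye fluorescence, kinetic read | Read-out basis: % activation, ACh-normalized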
M4 ag = CHRM4 agonism in calcium assay; CHO-K1 hM4/Gqi5, Fluo-8 calcium fluorescence; vehicle 0%, full acetylcholine response 100%; activation, % at 3 µM; 0.14% of 360,000 active; AID 624127;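 active = activation above the run mean over all test wells plus 3 SD, cut at about 32% in these data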;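 also: peak over basal fluorescence ratio per well then scaled between controls; 0% = DMSO wells and 100% = acetylcholine at EC100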
CHRM4 PAM = CHRM4 positive allosteric modulation. P08173. CHO-K1 hM4/Gqi5, Fluo-8 calcium fluorescence, ACh EC20; 0% = ACh EC20, 100% = maximal ACh. activation, % at 3 µM. 0.4% of 360,000 active. AID 624126;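 active = activation above its plate's cutoff, the mean activation of sample wells plus 3 SD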
CHRM5 antagonist = antagonists of human muscarinic M5 receptor (CHRM5) | P08912 | CHO-hM5 cells, Fluo-8 calcium fluorescence, ACh EC80 | inhibition, % at 3 µM | 0.59% of 360,000 active;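 active = inhibition above a per-plate cutoff, the mean of that plate's test compounds plus 3 SD, cut at about 27% in these data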;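 also: 0% = acetylcholine EC80 with DMSO and 100% = DMSO without agonist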
An asterisk follows results filed as active; ! = repeats disagree.

SMILES | CHRM4 antagonist | M5 ag | CHRM5 PAM | M4 ag | CHRM4 PAM | CHRM5 antagonist
COc1cccc(/C=C2\CCCCC2=O)c1 | -18 | 0 | 31* | 0 | 1 | -26
COc1ccc(C(=O)NCc2ccc3c(c2)cc(C)n3C)cc1OC | -2 | 1 | 0 | 2 | 5 | 10
CC1CCN(S(=O)(=O)c2ccc(NC(=O)c3ccncc3)cc2)CC1 | -2 | 2 | -4 | 11 | -11 | -4
CC(C)C(C)NC(=O)CN1C(=O)NC2(CCCc3ccccc32)C1=O (stereo unspecified) | 4 | -1 | -4 | 0 | -4 | 5
COc1ccc(NC(=O)CN(C)C(=O)c2cc(-c3ccncc3)nc3ccccc23)cc1 | 7 | 1 | -9 | 18 | -10 | 23
O=C1CCC(=O)N1N1C(=O)C2C3c4ccccc4C(c4ccccc43)C2C1=O (stereo unspecified) | 3 | 1 | 22* | 1 | 9 | -4
CCC1(c2ccccc2)NC(=O)N(CC(=O)Nc2ccc3c(C)cc(=O)oc3c2)C1=O (stereo unspecified) | -36 | -4 | -5 | 4 | 6 | -1
CCC(C)Nc1nc(-c2ccccn2)nc2ccccc12 (stereo unspecified) | -18 | -4 | 6 | 9 | 22* | -16
O=C(c1ccccc1)c1c2c(cc3sc4ccccc4[n+]13)-c1cccc3cccc-2c13 | 59* | 19 | -5 | 33* | -39 | 25
O=C(COC(=O)/C=C/c1ccc(S(=O)(=O)N2CCOCC2)cc1)NCc1ccc(Cl)cc1 | -16 | 9 | 19* | 2 | 17 | -16
CC1([N+](=O)[O-])COC2(OC1)C(=O)Nc1ccccc12 (stereo unspecified) | 48* | -3 | 0 | 0 | -18 | 8
O=C(O)c1ccccc1O | -26 | 26* | -14 | 2 | 13 | -9
CCCCC(CC(O)COCC(C)C)C(=O)NN (stereo unspecified) | 0 | -3 | 7 | 0 | 8 | -4
COc1ccc([N+](=O)[O-])cc1N(CC(=O)N1CCCCC1)S(C)(=O)=O | -5 | -4 | 0 | 1 | 4 | -9
N#Cc1c(Cl)nc(N/N=C/c2ccccc2)c(Cl)c1Cl | 6 | 0 | 0 | 0 | 4 | -4
CC1(C)CC(=O)C=C(NCC(O)c2ccccc2)C1 (stereo unspecified) | 0 | 1 | 2 | 1 | 2 | 4
COc1ccc(S(=O)(=O)Nc2ccccc2C(=O)Nc2nc(-c3ccc(F)cc3)cs2)cc1OC | 33* | 7 | -21 | 18 | -14 | 43*
c1ccc(CNc2nc(-c3ccccn3)nc3ccccc23)cc1 | -7 | 2 | 2 | 9 | 10 | -7
Cc1ccc(NC(=O)N2CCc3ccccc3C2)c(C)c1 | -10 | -6 | 6 | 2 | 19* | 3
Cc1ccc(OCC(=O)OCc2nc3scc(-c4ccccc4)c3c(=O)[nH]2)cc1C | -3 | 2 | 7 | 3 | 13 | 1
CCc1ccc(C2CC(c3ccccc3Cl)Nc3nc(N)nn32)cc1 (stereo unspecified) | 1 | 24* | -5 | 13 | 9 | 3
Cc1cccc(N2C(=O)N3[C@H](c4ccc(Cl)cc4)[C@@H]4C(=O)N(C5CCCCC5)C(=O)[C@@H]4[C@]3(Cc3ccc(Cl)cc3)C2=O)c1 | -15 | 7 | 19* | 2 | 6 | -13
CCO/C(C)=C1/SC(=S)NC1=O | 9 | 2 | -7 | 1 | -13 | 11
CCOC(=O)Cc1csc(N/N=C/c2ccccc2)n1 | -12 | -2 | 18 | 7 | 24* | -6
Cc1ccc(C(=O)c2coc3cc([N+](=O)[O-])c(O)c([N+](=O)[O-])c23)cc1 | -2 | -2 | -4 | -1 | 31* | 7
Cc1cc(NC(=O)COC(=O)c2cccc(S(=O)(=O)N(C)C3CCCCC3)c2)no1 | 30* | -4 | -5 | 3 | 9 | 4
